Screening results from PubChem BioAssay.
The sample as a whole holds a higher share of hits than the screen did.
T cruzi growth-1: T. cruzi intracellular proliferation inhibitors, primary screen, cell-based, beta-gal Tulahuen parasites, NIH3T3 host, luminescence | actives 5.9% (n = 77,000) | inhibition, % at 8.34 µM | T. cruzi beta-gal in NIH3T3, GalScreen luminescence, 90 h;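 active = mean inhibition above about 93%, with at least 55% of replicates each passing it, limit read from the data, passing the limit was not always enough; inconclusive = only one of those two conditions holds; inactive = neither condition holds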
IDH1 mut inh: inhibitors of IDH1 R132H reductase, primary screen, biochemical, plate reader, single point; inhibition, % at 10 µM; Isocitrate dehydrogenase [NADP] cytoplasmic (Homo sapiens), O75874; actives 0.18% (n = 70,000); diaphorase/resazurin fluorescence, 60 min; in the data active = inhibition above about 34%; inconclusive = no clear call, values can overlap the other calls; inactive = below about 11%;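 note: 0% = DMSO and 100% = no enzyme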
GASC1 inh: inhibitors of GASC-1 (KDM4C) histone demethylase, primary screen, biochemical, single concentration HTS. GST-KDM4C 2-372, H3K9me3 peptide, LANCE TR-FRET. Lysine-specific demethylase 4C (Homo sapiens), Q9H3R0. inhibition, % at 12.5 µM. actives 0.15% (n = 96,000);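 active = mean replicate inhibition above about 25%, with at least 55% of replicates also reaching it, limit read from the data, passing the limit was not always enough; inconclusive = only one of those two conditions met; inactive = neither condition met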
Target sequence (Q9H3R0 2-372 limits assumed): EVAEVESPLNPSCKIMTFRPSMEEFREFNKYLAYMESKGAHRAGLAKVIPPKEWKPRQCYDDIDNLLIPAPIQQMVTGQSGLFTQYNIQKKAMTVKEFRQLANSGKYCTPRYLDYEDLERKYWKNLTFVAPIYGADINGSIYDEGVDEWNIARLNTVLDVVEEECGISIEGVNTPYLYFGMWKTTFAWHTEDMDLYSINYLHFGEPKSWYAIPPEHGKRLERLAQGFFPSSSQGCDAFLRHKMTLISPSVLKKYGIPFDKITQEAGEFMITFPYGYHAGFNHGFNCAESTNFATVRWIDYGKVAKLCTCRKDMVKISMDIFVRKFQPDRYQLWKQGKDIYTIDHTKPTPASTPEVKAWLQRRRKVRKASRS
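Test system: N-terminal GST-fused human GASC-1 (KDM4C) fragment, residues 2-372; quantity: GASC-1 enzyme at 10 nM final in reaction; dosing: single dose; schedule: 30 min demethylation and 1 h detection at room temperature; signal: LANCE TR-FRET, excitation 340 nm, emissions 618 and 671 nm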
T cruzi growth-2: T. cruzi intracellular proliferation inhibitors, confirmation, cell-based, NIH3T3 host, beta-gal parasite, luminescence, cherry-pick; shares compounds with T cruzi growth-1; T. cruzi beta-gal in NIH3T3, GalScreen luminescence, 90 h; inhibition, % at 8.35 µM; actives 72% (n = 5,600);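 active = mean replicate inhibition above about 95% and at least 55% of replicates individually reaching it, limit read from the data; inconclusive = only one of the two criteria is met; inactive = neither criterion is met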
T cruzi growth-3: inhibitors of intracellular T. cruzi replication, confirmation, NIH3T3 host cells, beta-gal parasites, cherry-pick, set 2. shares compounds with T cruzi growth-1. T. cruzi beta-gal in NIH3T3, GalScreen luminescence, 90 h. inhibition, % at 2.09 µM. actives 21% (n = 5,600). AID 651740, 2012;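 active = mean inhibition above about 95%, with at least 55% of replicates also reaching it, limit read from the data; inconclusive = meets just one of the two conditions; inactive = meets neither condition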;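 note: plate controls were neutral control median for no effect and positive control median for full effect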
NIH3T3 tox: cytotoxicity in mouse NIH/3T3 fibroblasts, confirmation, cytotoxicity control for T. cruzi proliferation inhibitor project, cell-based, cherry-pick, single point; AID 651742, 2012; shares compounds with T cruzi growth-1; NIH/3T3 viability, CellTiter-Glo ATP luminescence, 90 h; cytotoxicity (signal decrease), % at 8.35 µM; actives 14% (n = 5,600);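 active = mean signal decrease across replicates above about 35% based on untreated-well scatter, with enough replicates individually passing, limit read from the data; inconclusive = no rule stated though some were filed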;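 note: 0% = median of neutral control wells and 100% = median of positive control wells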
3T3 cytotox 2: NIH/3T3 fibroblast cytotoxicity, confirmation, cytotoxicity control, cell-based, cherry-pick, single point, set 2 | AID 651744, 2012 | actives 56% (n = 5,600) | shares compounds with T cruzi growth-1 | inhibition, % at 24.9 µM | NIH/3T3 viability, CellTiter-Glo ATP luminescence, 90 h;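 active = mean loss of cell viability signal at or above a set limit, and enough replicates individually reaching it; inconclusive = meets only the mean limit or only the replicate share; inactive = meets neither condition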;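 note: 0% = median of neutral control wells and 100% = median of positive control wells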
Starred values were filed as active, the others as inactive; ? = inconclusive; · = not tested or not shown.

SMILES	T cruzi growth-1	IDH1 mut inh	GASC1 inh	T cruzi growth-2	T cruzi growth-3	NIH3T3 tox	3T3 cytotox 2
CCC(=O)N1CCCCN2[C@@H](CO)[C@H](c3ccc(-c4cccnc4)cc3)[C@@H]2C1	100*	·	-1	96*	68	13	29*
Oc1ccccc1C1=Nc2ccccc2N=C(c2ccc(Cl)cc2)C1	·	0	·	·	·	·	·
C/C=C/c1ccc2c(c1)O[C@@H](CN(C)Cc1cncnc1)[C@H](C)CN([C@@H](C)CO)S2(=O)=O	·	0	7	·	·	·	·
CC(Oc1ccc(Cl)cc1Cl)C(=O)Nc1cc(C(F)(F)F)ccc1N1CCOCC1 (stereo not given)	·	0	·	·	·	·	·
COc1ccc(CN(C)C[C@@H]2OCCCC[C@@H](C)Oc3ccc(NC(=O)Nc4ccc(OC)cc4)cc3C(=O)N([C@H](C)CO)C[C@H]2C)cc1	90	·	·	·	·	·	·
C[C@@H]1CN([C@H](C)CO)S(=O)(=O)c2ccc(/C=C/c3ccccc3)cc2O[C@H]1CN(C)Cc1cncnc1	107*	-2	-3	98*	85	59*	65*
Cc1noc(C)c1S(=O)(=O)Nc1ccc2c(c1)C(=O)N([C@@H](C)CO)C[C@@H](C)[C@H](CN(C)Cc1ccc(C(F)(F)F)cc1)OCCCC[C@H](C)O2	90	13	-1	·	·	·	·
CC(=O)N1CCCCN2[C@H](CO)[C@@H](c3ccc(C#Cc4ccccc4F)cc3)[C@@H]2C1	113*	·	0	108*	40	36*	101*
COc1ccc(S(=O)(=O)Nc2ccc3c(c2)CC(=O)N([C@H](C)CO)C[C@@H](C)[C@H](CN(C)Cc2ccc4c(c2)OCO4)O3)cc1	109*	0	14	108*	53	1	8
Cc1ccc(S(=O)(=O)N(C)C[C@H]2OCCCC[C@H](C)Oc3ccc(NC(=O)NC4CCCCC4)cc3C(=O)N([C@@H](C)CO)C[C@@H]2C)cc1	74	-1	-1	·	·	·	·
C[C@@H]1CN([C@@H](C)CO)C(=O)c2cc(NC(=O)Nc3ccc(F)cc3)ccc2O[C@@H](C)CCCCO[C@H]1CN(C)S(=O)(=O)c1ccccc1	106*	·	0	112*	-49	14	5
CCc1cc(C(=O)OC)c(NC(=O)c2cc(-c3ccccn3)nc3ccc(Cl)cc23)s1	·	-1	·	·	·	·	·
CC=Cc1ccc2n(c1=O)C[C@@H]1[C@@H](CO)[C@H](C(=O)NCc3ccccc3Cl)N(S(C)(=O)=O)[C@H]21 (mixture of isomers)	98*	·	0	81	8	-13	2
COc1ccc(CCNc2cc(C)c3cccc(OC)c3n2)cc1OC	·	0	·	·	·	·	·
O=C(O)c1cccc(/C=N/NC(=O)c2ccc(C(=O)NO)cc2)c1	·	-1	·	·	·	·	·
CN1C(=O)c2cc(NC(=O)c3cnccn3)ccc2OC[C@H]2O[C@@H](CC(=O)N[C@@H]3CCN(Cc4ccccc4)C3)CC[C@@H]21	·	·	3	·	·	·	·
COCC#Cc1ccc([C@H]2[C@H]3CN(Cc4cccnc4)CCCCN3[C@H]2CO)cc1	48	·	0	·	·	·	·
CCC(=O)Nc1ccc2c(c1)OC[C@H](C)N(CC1CCOCC1)C[C@@H](C)[C@H](OC)CN(C)C2=O	-42	0	-1	·	·	·	·
C[C@@H]1CCCCO[C@@H](CN(C)Cc2ccc(Cl)c(Cl)c2)[C@H](C)CN([C@H](C)CO)C(=O)c2cc(NC(=O)Nc3cccc4ccccc34)ccc2O1	95	3	0	·	·	·	·
O=C(Nc1ccccc1)N1CCCCN2[C@@H](CO)[C@@H](c3ccc(-c4ccccc4)cc3)[C@@H]2C1	95	·	0	·	·	·	·
CS(=O)(=O)N1[C@H](CO)[C@@H](c2ccc(C#CC3CCCC3)cc2)[C@@H]1C#N	89	·	-4	·	·	·	·
C[C@H](CO)N1C[C@H](C)[C@@H](CN(C)C(=O)Nc2cc(F)ccc2F)Oc2cc(-c3ccc(C#N)cc3)ccc2S1(=O)=O	118*	·	-2	101*	28	46*	83*
COc1ccccc1-c1ccc([C@H]2[C@@H](CO)N3CCCCN(C(=O)CN4CCOCC4)C[C@@H]23)cc1	?	·	0	76	71	27	65*
C[C@@H]1CN([C@@H](C)CO)S(=O)(=O)c2ccc(C#CC3CC3)cc2O[C@@H]1CN(C)C(=O)Nc1cc(F)ccc1F	103*	·	-3	114*	79	29	28*
C[C@H]1CN([C@@H](C)CO)S(=O)(=O)c2ccc(C#Cc3ccccc3F)cc2O[C@@H]1CN(C)C(=O)Cc1ccncc1	·	0	-2	·	·	·	·
SMILES	T cruzi growth-1	IDH1 mut inh	GASC1 inh	T cruzi growth-2	T cruzi growth-3	NIH3T3 tox	3T3 cytotox 2
COc1cccc(-c2ccc3c(c2)O[C@@H](CN(C)C(=O)C2CCCCC2)[C@@H](C)CN([C@H](C)CO)S3(=O)=O)c1	92*	·	-2	98*	72	23	90*
COc1ccc(NC(=O)N(C)C[C@@H]2Oc3cc(-c4ccc(C)cc4)ccc3S(=O)(=O)N([C@H](C)CO)C[C@H]2C)cc1	108*	0	0	105*	49	10	26*
C[C@H]1CN([C@@H](C)CO)C(=O)Cc2cc(NC(=O)Cc3ccccc3)ccc2O[C@H]1CN(C)Cc1ccc(C(F)(F)F)cc1	105*	0	0	108*	67	14	104*
O=S(=O)(c1ccccc1)N1CCCCN2[C@@H](CO)[C@H](c3ccc(C#CC4CCCC4)cc3)[C@@H]2C1	90	·	0	·	·	·	·
Cc1ccc(N(C(C)C(=O)Nc2cccc(C)c2C)S(C)(=O)=O)cc1 (stereo not given)	·	0	·	·	·	·	·
CN(C)C(=O)c1ccc(-c2ccc([C@H]3[C@@H](CO)N4CCCCN(C(=O)C5CCCC5)C[C@@H]34)cc2)cc1	?	·	·	110*	93	-20	-2
CCn1c(SCC(=O)Nc2cccc(C(F)(F)F)c2)nnc1-c1ccco1	·	0	·	·	·	·	·
COc1cc(Cc2nccc3cc(OC)c(OC)cc23)c(NC(=O)c2cccc(Br)c2)cc1OC	·	-1	·	·	·	·	·
CC=Cc1ccc2n(c1=O)C[C@@H]1[C@@H](CO)[C@H](C(=O)NCc3ccccn3)[C@H]2N1C (mixture of isomers)	57	·	-1	·	·	·	·
COc1ccccc1NC(=O)N[C@@H]1CC[C@H](CCn2cc(C3(O)CCCC3)nn2)O[C@H]1CO	17	0	0	·	·	·	·
